The structures appear in SMILES notation. The source made the active and inactive calls.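 How the source made its calls: active means inhibition above 10%; inactive means the rest.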

Chain of Hexokinase-4 (Homo sapiens) (P35557 whole entry, looked up): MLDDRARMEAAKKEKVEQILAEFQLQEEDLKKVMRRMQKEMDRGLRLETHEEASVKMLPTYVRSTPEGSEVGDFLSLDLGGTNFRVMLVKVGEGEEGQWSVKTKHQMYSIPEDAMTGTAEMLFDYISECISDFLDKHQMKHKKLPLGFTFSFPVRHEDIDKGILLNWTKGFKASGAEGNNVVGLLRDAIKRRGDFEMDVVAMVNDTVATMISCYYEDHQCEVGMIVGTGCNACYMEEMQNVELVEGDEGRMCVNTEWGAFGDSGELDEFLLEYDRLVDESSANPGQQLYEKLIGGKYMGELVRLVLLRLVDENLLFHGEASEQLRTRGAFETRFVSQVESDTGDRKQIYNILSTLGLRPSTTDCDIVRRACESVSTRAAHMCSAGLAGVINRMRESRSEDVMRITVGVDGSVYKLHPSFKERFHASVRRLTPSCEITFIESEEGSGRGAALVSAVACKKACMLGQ

The test concerns the target Hexokinase-4 (Homo sapiens) (UniProt P35557). The test is described as follows: human glucokinase inhibition, counter-screen for TbHK1 inhibitor project, biochemical, recombinant hGlck (AID 492951). Particulars: G6PDH-coupled NADH absorbance 340 nm, at 10 µM; stronger effect = higher value. The method in brief:
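Test system: recombinant human glucokinase, G6PDH-coupled; Medium: pH 7.9 TEA buffer, MgCl2, NAD+; Also added: 20 mM glucose as reaction starter, plus 1 mM ATP; Compound dosing: single final test compound dose of 10 µM; Schedule: 10 min preincubation at room temperature; Measured by: NADH formation by absorbance at 340 nm; Repeats: triplicate.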
In general terms: A counterscreen serves to expose hits that act by an unwanted route or on another target.
With `COc1ccccc1C(=O)Nc1cc(Cl)ccc1C(=O)O`, the result was inactive.

As to `COc1ccc(C(=O)Nc2cccc(Cl)c2)cc1`, the outcome was inactive.

Turning to `O=C(Cn1sc2ccccc2c1=O)Nc1ccccc1F`, the result was inactive.

As for `O=C(Cn1sc2ccccc2c1=O)Nc1ccc(C(F)(F)F)cc1`, the inhibition was 23.8% (active).

With `COc1ccc(Nc2cc(Cl)ccc2C(=O)O)cc1`, the result was inactive.

`COc1ccc(C(=O)Nc2cc(Cl)ccc2O)cc1`: the inhibition is 22.2% (active).

As for `COc1ccc(C(=O)Nc2cc(I)ccc2C(=O)O)cc1`, the outcome was inactive.

Take `CCC(C)(C)c1ccc(C(=O)Nc2cc(Cl)ccc2C(=O)O)cc1`: the inhibition was 26% (active).

With `N#Cc1ccccc1NC(=O)Cn1sc2ccccc2c1=O`, the inhibition is 10.9% (active).

As for `COC(=O)c1cc(Cl)ccc1NC(=O)c1ccc(OC)cc1`, the outcome was inactive.

For `O=C(Nc1cc(Cl)ccc1C(=O)O)c1ccc(C2CCC2)cc1`, the inhibition is 35.4% (active).

On to `O=C(Cn1sc2ccccc2c1=O)Nc1ccccc1Cl`, for which the outcome was inactive.

Take `O=C(Nc1cc(Cl)ccc1C(=O)O)c1ccccc1`: the outcome was inactive.

Regarding `O=C(Cn1sc2ccccc2c1=O)Nc1ccccc1`, the inhibition was 7.03% (inactive).

On to `COc1ccc(C(=O)NC(CC(=O)O)c2cccc(Cl)c2)cc1` (stereo not drawn), for which the outcome was inactive.

For `O=C(Nc1cc(Cl)ccc1C(=O)O)c1ccc(-c2ccccc2)cc1`, the inhibition was 27.6% (active).

For the compound `CCCCCC(=O)Nc1cc(Cl)ccc1C(=O)O`, the outcome was inactive.

Regarding `COc1ccc(C(=O)Nc2cc(Cl)ccc2-c2noc(=O)[nH]2)cc1`, the inhibition is 30.1% (active).

`O=c1c2cc(C(F)(F)F)ccc2sn1-c1ccccc1`: the inhibition was 45.7% (active).

With `COc1ccc(-c2cc3ccccc3[nH]2)cc1`, the inhibition is 30.3% (active).

As to `CCOc1ccc(C(=O)Nc2cc(Cl)ccc2C(=O)O)cc1`, the inhibition was 9.4% (inactive).

Consider `O=C1c2ccccc2S(=O)N1c1ccc(Cl)cc1` (stereo not drawn), for which the inhibition is 37.2% (active).

As to `Cc1ccc(C(=O)Nc2cc(Cl)ccc2C(=O)O)c(C)c1`, the inhibition was 12.5% (active).

Take `COc1cccc(NC(=O)Cn2sc3ccccc3c2=O)c1`: the inhibition is 2.9% (inactive).

`O=c1c2cc(F)ccc2sn1-c1ccccc1`: the inhibition is 50.1% (active).

On to `COc1ccc(C(=O)Nc2ccccc2C(=O)O)cc1Cl`, for which the inhibition is 11.9% (active).

`COc1ccc(C(=O)Nc2cc(-c3ccccc3)ccc2C(=O)O)cc1`: the outcome was inactive.

For the compound `COc1ccc(C(=O)NCC(=O)O)cc1`, the inhibition was 20.5% (active).

With `O=C(Cn1sc2ccccc2c1=O)Nc1ccc(I)cc1`, the inhibition is 36.2% (active).

As for `COc1ccc(C(=O)Nc2ccccc2-c2nn[nH]n2)cc1`, the result was inactive.

For `O=C(Nc1cc(Cl)ccc1C(=O)O)c1ccc2c(c1)OCO2`, the outcome was inactive.

`COc1ccccc1-n1sc2ccccc2c1=O`: the inhibition was 55% (active).

Consider `COc1ccc(NC(=O)c2ccccc2SCc2ccccc2)cc1`, for which the inhibition is 41.2% (active).

`O=C(Nc1cc(Cl)ccc1C(=O)O)c1ccc(I)cc1`: the inhibition is 22.9% (active).

For `CC(=O)Nc1cc(Cl)ccc1C(=O)O`, the result was inactive.

Take `O=C(Nc1cc(Cl)ccc1C(=O)O)c1cocn1`: the outcome was inactive.

As for `O=C(Nc1ccccc1)n1sc2ccccc2c1=O`, the inhibition is 32.9% (active).

Regarding `O=C(Cn1sc2ccccc2c1=O)Nc1cccc(C(F)(F)F)c1`, the inhibition is 9.3% (inactive).

What is called inhibition is how much of the control response was suppressed.

Source of the values: PubChem BioAssay AID492951 (Molecular Libraries Program, Specialized Chemistry Center, …, 2010).
